Reference: article PMC3398233 (Chemical Research in Toxicology, 2012)
In brackets after ≈: the same amount, converted by molar mass. Several values for one entry are separate records, joined by “and”; a condition that tells them apart may be missing. Identical values can stand only once.

Columns and labels:
Phase II metabolism [1] = assay type: in vitro ADME, human; conditions: HLM; for Phase II metabolites detected (glucuronidation): 2 mM UDPGA, alamethicin, MgCl2, 90 min; for loss of parent compound during Phase II incubation: glucuronidation cofactors, 90 min
Phase II metabolism [2] = assay type: in vitro ADME, human; conditions: cytosol, 90 min; for Phase II metabolites detected (sulfation, glutathione conjugation): PAPS or reduced glutathione; for loss of parent compound during Phase II incubation: sulfation / glutathione cofactors
PCE [3] = test: DEHP hydrolysis to MEHP by PCE; assay type: in vitro ADME, porcine; conditions: 127 vs 1.08 pmol min^-1 mg protein^-1
PCE [4] = conditions: DEHP 50 μM; cited from earlier work
[5] = cited from earlier work
[6] = test system: fathead minnows (Pimephales promelas); conditions: dietary exposure to commercial mixture containing TBB and TBPH; cited from earlier work
[7] = TBB/TBPH metabolism in human liver microsomes; assay type: in vitro ADME
[8] = test system: hepatic porcine carboxylesterase; test: Metabolism in purified hepatic porcine carboxylesterase; assay type: in vitro ADME; conditions: Michaelis-Menten model, 10-min incubations
[9] = Solubility limit of TBB in incubation buffer; assay type: physicochemical; conditions: potassium phosphate buffer, pH 7.4
Outline: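 Practical upper limit judged from kinetics incubations in 100 mM potassium phosphate (pH 7.4), glass tubes, shaking at 37°C, 10 min, nine concentrations 0.0078–31.1 μM. Dosing concentrations checked by LC/MS/MS (negative APCI, C18 column, isocratic 98% methanol). Limit taken as the highest concentration without unacceptably high variability in measured substrate concentration.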

In the case of `O=C(O)c1cc(Br)c(Br)c(Br)c1Br` [TBBA, 2,3,4,5-tetrabromobenzoic acid], the “Phase II metabolites detected (glucuronidation)” value (Phase II metabolism [1]) is reported as “no Phase II metabolites were detected”, the “loss of parent compound during Phase II incubation” value (“loss” for short) (Phase II metabolism [1]) is reported as “no significant losses” and the “Phase II metabolites detected (sulfation, glutathione conjugation)” value (Phase II metabolism [2]) is reported as “no Phase II metabolites were detected”. For the same compound, the “loss” value (Phase II metabolism [2]) was “no significant losses”.
With `CCCCC(CC)COC(=O)c1c(Br)c(Br)c(Br)c(Br)c1C(=O)O` (stereo not drawn) [TBMEHP, mono(2-ethylhexyl) 2,3,4,5-tetrabromophthalate] the “Phase II metabolites detected (glucuronidation)” value (Phase II metabolism [1]) was “no Phase II metabolites were detected”, the “loss” value (Phase II metabolism [1]) was “no significant losses” and the “Phase II metabolites detected (sulfation, glutathione conjugation)” value (Phase II metabolism [2]) was “no Phase II metabolites were detected”. The “loss” value (Phase II metabolism [2]) was “no significant losses”.
In the case of `CCCCC(CC)COC(=O)c1ccccc1C(=O)OCC(CC)CCCC` (stereo not drawn) [DEHP, bis(2-ethylhexyl) phthalate], the “DEHP hydrolysis rate relative to TBPH hydrolysis rate in PCE” value (PCE [3]) is listed as “approximately 100 times” and the “MEHP formation rate from DEHP in PCE” value (PCE [4]) is listed as 127 pmol min^-1 mg protein^-1.
In the case of `CCCCC(CC)COC(=O)c1cc(Br)c(Br)c(Br)c1Br` (stereo not drawn) [TBB, 2-ethylhexyl-2,3,4,5-tetrabromobenzoate], the “estimated log KOW” value [5] is given as 8.8, the “metabolism in fathead minnows” value [6] is given as “metabolized to form unidentified brominated metabolites” and the “decrease of TBB during incubation (amount)” value ([7]; 60-min incubation, HLM 40 μg protein mL^-1, TBB 27.1 ± 1.3 μM) is given as roughly 2.9 nmol. The “reduction in the concentration of TBB” value ([7]; 60-min incubations with HLM, metabolite identification, GC/MS) was 79.9 ± 4.6%, the “Vmax for TBBA formation in HLM” value ([7]; Michaelis-Menten model, 10-min incubations, 40 μg protein mL^-1, TBB 0.0078–31.1 μM) was 0.644 ± 0.144 nmol min^-1 mg protein^-1 and the “effect of NADPH on the formation rate of TBBA” value ([7]; NADPH 0, 0.3, 3.0 and 30 mM, data not shown) was “did not significantly affect”. The Km at 10 min ([7]; both, human, pH 7.4, Km for TBBA formation in HLM, Michaelis-Menten model, 10-min incubations, 40 μg protein mL^-1, TBB 0.0078–31.1 μM) was 11.1 ± 3.9 µM, the Km ([7]; read-out: Km for TBBA formation in HLM, Michaelis-Menten model, 10-min incubations, 40 μg protein mL^-1, TBB 0.0078–31.1 μM) was roughly 10 µM and the “Vmax for TBBA formation in PCE” value [8] was 24.4 ± 2.6 nmol min^-1 mg protein^-1. For the same compound, the Km ([8]; read-out: Km for TBBA formation in PCE) was 9.3 µM and ~10 µM and the solubility [9] was roughly 30 µM (≈ 16.5 µg/mL).
